Screening results (PubChem BioAssay)
p-CIP stab down: lowers stability of the mouse p/CIP coactivator protein. decrease of EGFP signal, % at 10 µM. AID 1984. Q05BA5. F442A p/CIP-EGFP cells, EGFP fluorescence, 16 h. hit rate 0.01% among 290,000;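 active = EGFP signal decrease of at least 30% at 10 µM or well 3 SD below plate mean, unless failing retest; inactive = the rest, including hits failing retest or dose response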
CHT block: inhibits the human high affinity choline transporter; Q9GZV3; hit rate 0.86% among 310,000; CHT-expressing cells, membrane potential dye, choline response; stronger effect = lower value; B-score at 10 µM;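 active = B-score over 3 SD under the library average, and starting fluorescence ratio not unusually high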;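 also: choline stimulus applied at its EC90 after an EC20 pre-addition; B-score computed on integrated fluorescence ratio after choline addition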
Pemphigus Ab inh: inhibitors of pemphigus antibody binding to human desmoglein-3; P32926; DSG3-coupled beads, scFv-anti-DSG3-GFP binding, flow cytometry; stronger effect = lower value; binding (percent of control), % at 10 µM; hit rate 0.48% among 310,000;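 active = binding more than 3 SD below its plate's average and above zero; inconclusive = below that plate limit but binding exactly zero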
GPR7 antag: antagonists of human GPR7 (neuropeptides B/W receptor 1); P48145; GPR7-expressing cells, fluorescence antagonist assay; inhibition, % at 4.4 µM; hit rate 1.1% among 290,000; in the data active = inhibition above about 16%, passing the limit was not always enough;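 also: cells stimulated with the agonist NPW; 0% = agonist with vehicle and 100% = vehicle without agonist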
Target sequence (P48145 whole entry, looked up): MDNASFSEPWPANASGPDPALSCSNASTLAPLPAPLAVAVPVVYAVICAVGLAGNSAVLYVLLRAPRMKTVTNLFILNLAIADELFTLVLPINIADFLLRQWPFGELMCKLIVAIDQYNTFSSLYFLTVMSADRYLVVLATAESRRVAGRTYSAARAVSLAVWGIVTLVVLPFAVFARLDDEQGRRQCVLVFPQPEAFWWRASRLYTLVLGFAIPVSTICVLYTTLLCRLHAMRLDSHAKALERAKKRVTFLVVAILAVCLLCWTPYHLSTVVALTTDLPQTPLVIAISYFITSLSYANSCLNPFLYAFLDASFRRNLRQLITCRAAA
CHT allo act: allosterically activates the human high affinity choline transporter; hit rate 0.49% among 310,000; CHT-expressing cells, membrane potential dye, choline EC20; stronger effect = higher value; LV-AA mutant CHT in HEK293 cells; B-score at 10 µM;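 active = initial fluorescence not abnormally high and integrated response B-score, plate-corrected, over 3 SD above library mean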
T cell HTS: T cell immune modulation candidate. 2C CD8+ T cell-vesicle binding, flow cytometry; stronger effect = lower value. response (vesicle binding), % at 7 µM. hit rate 0.068% among 330,000;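 active = response, share of CD8 T cells binding vesicles, and their 90th percentile fluorescence all below set limits, cut at about 80% in these data, passing the limit was not always enough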;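 also: values below 100% mean blocked vesicle binding to the CD8+ T cells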
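Assay system – 2C mouse CD8+ T cells · Also added – QL9-loaded Drosophila micro-vesicles · Timing – Cell–vesicle co-incubation 1.5 h at 37 °C, staining 20 min on ice · Signal – flow cytometry of vesicle-bound cells · Measure – percent CD8+ FL2 mean versus row control · Controls – Peptide-free naked vesicles (low) and QL9 vesicles with 0.7% DMSO vehicle (high)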
CHT activ conf: confirmation of human choline transporter (CHT) activators. AID 504833. hit rate 91% among 2,500. activation, % at 10 µM. shares compounds with CHT allo act. CHT-expressing cells, membrane potential dye fluorescence (FDSS); % of choline EC20–EC90 response window; HEK293 expressing CHT LV-AA mutant; choline added at its EC20;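 active = primary screen active, with duplicate mean activation above negative control mean plus 3 SD, cut at about 11% in these data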
HEK293 MP dye: CHT activator counter-screen hit in parental HEK293 cells | shares compounds with CHT allo act | membrane potential dye fluorescence (FDSS); measured after EC20 choline addition | ratio readout change at 10 µM, hits read low | hit rate 62% among 2,500 | AID 623908;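 active = duplicate-averaged ratio beyond 3 SD from buffer wells, up or down, though filed actives are nearly all decreases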
* marks the source's active call; other numbers are inactive results; i = inactive; ? = inconclusive; nt = no result given. In the library only some 2.3% were active in any assay of this set; here they are far more common.

SMILES	p-CIP stab down	CHT block	Pemphigus Ab inh	GPR7 antag	CHT allo act	T cell HTS	CHT activ conf	HEK293 MP dye
COc1cccc(C2c3[nH]c4ccccc4c3C[C@H]3C(=O)N(C4CC4)CC(=O)N23)c1 (some centres undefined)	-8	i	107	10	i	91	nt	nt
CC1(C)CC(=O)C=C(c2n[nH]nc2-c2ccccc2)C1	nt	nt	110	nt	nt	nt	nt	nt
Cn1c(=O)c(=O)n(C)c2cc(N3CCOCC3)c(NS(=O)(=O)c3ccc(F)c(Cl)c3)cc21	-9	i	106	11	6.6*	580	49*	-51*
Cc1ccccc1C(=O)Nc1cccc(NC(=S)NC(=O)c2cccs2)c1	-13	i	109	-8	i	222	nt	nt
C[N+](C)(C)CCCCCCCCCC[N+](C)(C)C	-4	i	105	-11	7.8*	426	43*	-52*
CCOc1ccc(CNc2ccc3c(c2)nc(C)n3C)cc1	9	i	nt	-7	i	167	nt	nt
CC1(C)N=C(N)N=C(N)N1c1ccc(CCCCc2ccccc2)cc1	nt	nt	106	nt	nt	nt	nt	nt
CCOC(=O)Cn1c2c(c(=N)c3ccccc31)CCC2	-1	i	104	-8	i	134	65*	-51*
COC(=O)c1sc(N2C(=O)C(O)=C(C(=O)c3ccc(C)o3)C2c2ccco2)nc1C (centres undefined)	-24	i	nt	3	i	328	nt	nt
O=[N+]([O-])c1ccc(C=NN2CCCCCC2)cc1	nt	nt	100	nt	nt	nt	nt	nt
C[C@@H]1CN([C@@H](C)CO)C(=O)c2cc(Br)cnc2O[C@H]1CN(C)C(=O)Cc1ccccn1	nt	nt	95	nt	nt	nt	nt	nt
Cc1c(C)c2ccc(OC(C)C(=O)NCCCn3ccnc3)c(C)c2oc1=O (centres undefined)	-15	i	nt	-7	i	669	62*	-36*
Nc1cc(C(=O)O)c(N)c2c1C(=O)c1ccccc1C2=O	-2	i	103	-8	i	211	nt	nt
O=C(c1cccnc1)N1CCN(C/C=C/c2ccccc2)CC1	-5	i	102	-17	i	692	nt	nt
CC(C)CN1CCC(CN2CCNC(=O)C2=O)CC1	nt	nt	106	nt	nt	nt	nt	nt
COCCn1c(SCC(=O)NCCCN2CCCC2=O)nc2sc3c(c2c1=O)CCCC3	nt	nt	103	nt	nt	nt	nt	nt
Cc1c2cnn(CC(=O)NCCCN3CCCCC3)c(=O)c2c(C)n1Cc1ccccc1	1	i	128	-6	i	486	nt	nt
CCc1c(C)c(C#N)c2nc3ccccc3n2c1NCc1ccco1	7	i	108	-7	i	575	11*	i
CC(=O)CCc1ccc(OCCCCN2CCC(Cc3ccccc3)CC2)cc1	9	i	104	9	i	157	15*	-26*
COc1ccc(S(=O)(=O)N2c3ccc(F)cc3CCC2C)cc1 (centres undefined)	nt	i	109	nt	i	i	44*	i
C=CCn1cc(C(=O)OCC)c(=O)c2ccc(F)cc21	-10	i	96	3	i	709	37*	-43*
O=c1[nH]c2ccc(S(=O)(=O)N3CCN(C4CCCCC4)CC3)cc2[nH]c1=O	-5	i	101	2	i	110	46*	-42*
O=C(Nc1ccccc1[N+](=O)[O-])OCC=Cc1ccccc1	nt	nt	107	nt	nt	nt	nt	nt
COc1ccc(-n2c(C)c(C)c3c(NCCN(C)C)ncnc32)cc1	3	i	107	-3	7*	198	45*	-33*
CC(CNC(=O)COC(=O)c1ccco1)c1ccccc1 (centres undefined)	nt	nt	nt	nt	nt	306	nt	nt
SMILES	p-CIP stab down	CHT block	Pemphigus Ab inh	GPR7 antag	CHT allo act	T cell HTS	CHT activ conf	HEK293 MP dye
CC(CO)NS(=O)(=O)c1cc(Cl)ccc1F (centres undefined)	nt	nt	100	nt	nt	nt	nt	nt
Cc1ccc(SC(C)C(=O)Nc2ccccc2-c2ccccc2)cc1 (centres undefined)	2	i	103	-1	i	370	7	i
CCN(Cc1ccncc1)Cc1cn(C)nc1-c1ccc(Oc2ccccc2)cc1	-10	i	103	-1	i	89	19*	i
COc1ccc(C2=Nn3c([n+](C)c4ccccc43)SC2)cc1	-21	i	97	-6	11*	62	57*	-48*
CC[n+]1ccc(C)c2cc(P(=O)(c3ccccc3)c3ccccc3)ccc21	2	i	101	-23	7.8*	286	58*	-42*
CCN1CCN(c2cc3c(cc2F)c(=O)c(S(=O)(=O)c2ccccc2)cn3C)CC1	-16	i	102	-8	8.4*	214	77*	-99*
Nc1ncnc(Nc2ccccc2Oc2ccccc2)n1	nt	nt	92	nt	nt	nt	nt	nt
CCOC(=O)c1sc(NC(=O)C2CCCCC2)nc1C	nt	i	114	nt	i	226	nt	nt
Cc1ccc(-c2nnc(Nc3ccc4c(c3)nc(C)n4C)c3ccccc23)cc1	-22	i	99	-12	i	490	nt	nt
CC[n+]1c(C)sc2c(C)cc(C)cc21	-18	i	74	-2	7.8*	222	62*	-60*
CCCN1CCN(CCCNC(=O)Cn2ncc3c4ccccc4n(C)c3c2=O)CC1	2	i	104	-7	i	885	nt	nt
Cc1cccc(C)c1NC(=O)C1(NC(=O)C2CCC(=O)N2)CCCCC1 (centres undefined)	3	i	nt	4	i	222	nt	nt
COc1ccc(OC)c(C(=O)COC(=O)C(CCSC)NC(=O)COc2ccccc2)c1 (centres undefined)	nt	i	95	nt	i	463	26*	i
Cc1ccn2cc(C34CC5CC(CC(C5)C3)C4)nc2c1	-7	i	100	0	8.9*	359	17*	i
Cc1nc(-c2ccc(F)cc2)c(CC(=O)N(C)CC(=O)Nc2ccc(Cl)c(C(F)(F)F)c2)s1	nt	nt	95	nt	nt	nt	nt	nt
COc1ccc(CCN2CC(C(=O)NCCc3ncccc3C)CCC2=O)cc1 (centres undefined)	nt	nt	101	nt	nt	nt	nt	nt
c1cc(-c2nnc(-c3ccncc3)o2)ccn1	-6	i	nt	-20	8.7*	273	77*	-59*
